Compound activity: PubChem, Johns Hopkins Ion Channel Center
RGS4 pot: RGS4 potentiation or activation; HEK293 M3R/inducible RGS4, carbachol calcium flux Fluo4; active compounds read low; B-score at 10 µM; actives 0.92% (n = 310,000);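 active means B-score of the integrated calcium signal more than 4 SD below the library mean, with starting fluorescence not abnormally high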;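 further: negative B-score means reduced calcium response which marks RGS4 activation or potentiation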
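Material: M3R-expressing HEK293 line, RGS4 induced by doxycycline | Schedule: Overnight RGS4 induction, 30 min dye load 37 °C, 20 min compound RT | Measured by: Fluo4 fluorescence kinetic imaging of calcium | Read-out: Integrated calcium ratio converted to B score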
MrgX1 agonist: human MrgX1 receptor agonism, primary screen | B-score at 10 µM | MrgX1-HEK293 cells, Fluo-4 calcium fluorescence, agonist mode; active compounds read high | actives 0.44% (n = 310,000) | Q96LB2;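 active means calcium response B-score plate-corrected fluorescence ratio at least 3 library SD, with starting fluorescence B-score inside 5 SD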
Target sequence (Q96LB2 whole entry, looked up): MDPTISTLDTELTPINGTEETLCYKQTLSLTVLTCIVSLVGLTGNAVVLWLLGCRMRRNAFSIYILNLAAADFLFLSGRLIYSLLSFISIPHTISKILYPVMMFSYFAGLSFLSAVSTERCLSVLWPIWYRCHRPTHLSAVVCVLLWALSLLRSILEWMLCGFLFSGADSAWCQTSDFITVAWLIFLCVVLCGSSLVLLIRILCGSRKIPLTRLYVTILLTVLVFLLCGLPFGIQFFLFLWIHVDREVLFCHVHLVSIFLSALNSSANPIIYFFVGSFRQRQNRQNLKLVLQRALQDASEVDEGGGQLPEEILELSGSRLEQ
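Assay system: MrgX1-expressing HEK293 cells / Amount: fifteen thousand cells per well / Doses: test compound in the initial addition of three / Timing: cells plated overnight, dye loaded 0.5 h 37 °C, 0.5 h room temperature / Technique: kinetic calcium dye fluorescence, Fluo-4 NW / Control set: positive and negative controls per plate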
MrgX1 antag: human MrgX1 receptor antagonism, primary screen; actives 1.3% (n = 310,000); MRGX1-HEK293 calcium flux, Fluo-4, BAM8-22 antagonism; active compounds read low; Q96LB2; B-score at 10 µM;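 active means calcium-response B-score plate-corrected more than 3 library SD below zero, starting fluorescence within 5 deviations, no agonist response on first addition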;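 further: peak minus trough fluorescence over baseline after final BAM8-22 challenge near maximal dose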
MrgX1 allo act: allosterically activates human MrgX1 receptor signaling; MrgX1-HEK293, Fluo-4 calcium flux, FDSS; active compounds read high; AID 588675; B-score at 10 µM; Q96LB2; actives 0.63% (n = 310,000);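 active means plate-corrected calcium response at least 3 library SD above typical, normal starting fluorescence, not activating the receptor alone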;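 further: compound read alongside a low EC10 to EC30 dose of BAM8-22 agonist; peak minus trough fluorescence over baseline measured at the second addition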
RGS4 inh: inhibitors of human RGS4; P49798; HEK293 M3R/RGS4 inducible, Fluo-4 calcium flux; active compounds read high; triggered by carbachol at its EC20; B-score at 10 µM; actives 0.45% (n = 310,000); AID 463165;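 active means B-score, a plate-corrected calcium signal, over three deviations above library mean, with baseline fluorescence within five deviations of library mean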;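 further: RGS4 expression induced by doxycycline in cells with stable M3 receptor; B-score is computed from the integrated fluorescence ratio over baseline after carbachol; higher B-score means a larger calcium signal and so more RGS4 inhibition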
Target sequence (P49798 whole entry, looked up): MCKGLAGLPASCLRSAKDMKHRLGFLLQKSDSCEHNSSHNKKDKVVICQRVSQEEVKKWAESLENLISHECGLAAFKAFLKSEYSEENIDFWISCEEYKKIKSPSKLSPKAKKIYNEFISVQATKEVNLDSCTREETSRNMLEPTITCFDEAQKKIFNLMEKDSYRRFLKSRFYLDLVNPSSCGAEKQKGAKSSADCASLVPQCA
The depositor's hits bear a star; i = inactive; / = no result shown. A selection: hits, their analogues and other compounds. The true share with any hit is near 3.5%.

SMILES	RGS4 pot	MrgX1 agonist	MrgX1 antag	MrgX1 allo act	RGS4 inh
Cc1cccc(NC(=O)c2ccc(S(=O)(=O)N(C)C)cc2)c1	i	i	i	i	i
COc1ccc(N=C2S/C(=C\c3ccc(N4CCOCC4)o3)C(=O)N2CCc2c[nH]c3ccccc23)cc1	i	i	-7.1*	i	i
Cc1noc(NS(=O)(=O)c2ccc(NC(=O)c3cc(-c4ccccc4Cl)nc4ccccc34)cc2)c1C	i	39*	i	i	i
COc1cccc(N/C(SC)=C(/C#N)C(=O)NCc2cccs2)c1	-7.5*	i	i	i	i
CC(C)(C)C(=O)c1sc2nc(-c3cccs3)cc(C(F)(F)F)c2c1N	-9.7*	i	i	i	i
O=C1C(Cl)=C(NC(=O)c2ccccc2)C(=O)C(Cl)=C1NC(=O)c1ccccc1	i	i	i	i	7.3*
CN1CCN(C2Cc3cc(F)ccc3Sc3ccc(Cl)cc32)CC1 (stereo unspecified)	-8.3*	i	i	i	i
C=CCNC(=O)COC(=O)c1ccc(Sc2nncn2C)c([N+](=O)[O-])c1	i	i	-5.2*	i	i
Cn1c(=O)c(C(=O)NNC(=O)c2ccccc2Br)c(O)c2ccccc21	i	i	i	8.4*	i
Cc1oc(-c2ccccc2Cl)nc1CN1CCCC1c1ccc(F)cc1 (stereo unspecified)	i	i	i	i	i
CCOc1ccccc1NC(=S)NC(=O)CCCOc1ccc(Cl)cc1Cl	-7.3*	i	i	i	i
Cc1cc2cccc(C)c2nc1SCC(=O)N(C)c1nc(-c2ccccc2)cs1	i	i	i	i	i
CSc1ccccc1NC(=S)NC1CCCCC1	i	i	i	i	i
Cc1cc(C)cc(OCC(=O)NNC(=S)NC(=O)C2CC2)c1	i	32*	i	i	i
CCOc1cc(C(=O)Nc2ccc(S(=O)(=O)NC3=NCCCCC3)cc2)cc(Br)c1OC	i	i	i	i	i
Cc1ccc(S(=O)(=O)/N=C2/NC(=O)/C(=C/c3cc([N+](=O)[O-])ccc3O)S2)cc1	-7.8*	i	i	i	i
Cc1ccc(N2C(SCC(=O)O)=NC(=Nc3cccc(C)c3)C23CCCC3)cc1	i	i	i	i	i
COc1ccc(/C=C/C(=O)NC(=S)Nc2ccccn2)cc1	i	i	i	7.1*	i
CCOC(=O)c1nc(S(C)(=O)=O)ncc1Cl	i	43*	i	i	i
O=C(CCC1CCCC1)NCc1cccs1	i	i	i	i	i
CCCN1C(=O)/C(=C/c2ccc(N3CCOCC3)cc2)NC1=S	i	i	-6.1*	i	i
CCOc1ccc(C(=O)NCCCN(CC)CC)cc1	i	i	-5.4*	i	i
O=C(Nc1cccnc1)Nc1cccc([N+](=O)[O-])c1	i	i	-5.2*	i	i
CC1=CSC2=NC(=O)/C(=C\c3cccn3-c3ccccc3)C(=N)N12	i	i	i	8.8*	i
CC1(C)CC(=O)C=C(c2ccc3[nH]ccc3c2)C1	i	i	i	i	i
SMILES	RGS4 pot	MrgX1 agonist	MrgX1 antag	MrgX1 allo act	RGS4 inh
O=C(N/N=C/c1cc([N+](=O)[O-])ccc1O)c1cc(-c2ccccc2)nc2ccccc12	i	i	-6*	i	i
COc1ccc(CN(CC(=O)NCc2ccc(F)cc2)C(=O)CCC(=O)Nc2ccccn2)cc1	i	i	i	i	i
CCN1CCN(c2nn3c(=O)c4ccccc4nc3c3ccccc23)CC1	-8.6*	i	i	i	i
CC(C)c1nn2c(N)c(/C=C3\C=Nc4ccccc43)c(=O)nc2s1	i	i	i	13*	i
C[C@H](Nc1ncnc2sc3c(c12)CCC3)C(=O)O	i	i	i	i	i
Cc1ccc(SCc2[nH]nc3c2C2(CCSCC2)C(C#N)=C(N)O3)cc1	i	i	i	i	i
COc1c(Cl)cnn(-c2ccccc2)c1=O	i	i	i	i	i
C#CCOCCOCCOCCNc1nc(N2CCN(C(=O)[C@H](Cc3cc4ccccc4[nH]3)n3cc(C(N)CC(C)C)nn3)CC2)nc(N2CCN(C(=O)[C@H](CCC(=O)O)n3cc(C(N)[C@H](C)CC)nn3)CC2)n1 (stereo partly specified)	i	i	i	8.9*	i
COc1cccc(CN2CCNC(=O)C2CC(=O)NCC(C)(C)N2CCOCC2)c1OC (stereo unspecified)	i	i	i	i	i
O=C(N/N=C/c1ccc(O)c(O)c1)NC12CC3CC(CC(C3)C1)C2	i	i	i	i	5.1*
Cc1ccc(-n2nnc(-c3ccnc4ccccc34)n2)cc1	i	i	i	i	i
O=C(Cc1ccccc1)NNC(=S)NC(=O)c1cccs1	i	60*	i	i	i
CCOC(=O)CSc1nc2ccc(NC(=O)CSc3nnnn3Cc3ccccc3)cc2s1	i	i	i	6.9*	i
CCN(CC)CCNC(=O)C1c2ccccc2Oc2ccccc21	-7.2*	i	i	i	i
COc1ccc(NC(=S)N(Cc2ccc(Cl)cc2)Cc2ccc(C(=O)O)cc2)cc1Cl	i	i	-4.6*	i	i
CCc1ccc2nc(N(CCCN(C)C)C(=O)c3ccc(S(=O)(=O)N4CCCC4)cc3)sc2c1	-11*	i	i	i	i
CN(Cc1nccn1C)C(=O)CC1C(=O)NCCN1Cc1cccc(Oc2ccccc2)c1 (stereo unspecified)	i	i	-5.2*	i	i
CCN1CCN(Cc2ccc(NC(=O)c3cc(NC(=O)C(=O)c4c[nH]c5ccccc45)cc(OC)c3)cc2C(F)(F)F)CC1	i	i	i	i	i
COc1ccc(NC(=S)NNC(=O)c2ccco2)c(OC)c1	i	i	-5.3*	i	i
Cc1sc2ncnc(NCC3(N4CCOCC4)CCCCC3)c2c1C	i	i	i	i	i
CC1=Nc2ncnn2C(c2ccccc2)/C1=N\O (stereo unspecified)	i	i	i	i	i
CC(=O)N1N=C(c2ccc(NS(C)(=O)=O)cc2)CC1c1ccc2nccnc2c1 (stereo unspecified)	i	i	-7.2*	i	i
O=C(N/N=C/c1cccnc1)c1cc(Br)ccc1O	i	i	i	i	i
CC(=O)c1ccc(N/N=C(/C(N)=O)C2=NC(C)(C)Cc3ccccc32)cc1	i	i	i	i	i
CCOC(=O)c1[nH]c2ccc(F)cc2c1NC(=O)CCN1CCOCC1	i	i	i	i	i
